According to publication PMC3228886 (Journal of medicinal chemistry, 2011):
pEC50: −log10 of the molar value. Where a name gives a salt, the structure may show the parent alone. Blank lines part the entries; values can stand above or below the molecule they belong to.

Assays:
human TLR2 = human TLR2 (Homo sapiens, UniProt O60603); test: TLR2-specific NF-κB induction reporter gene assay; type: cell-based; details: for TLR2-agonistic activity (in words): TLR2-specific reporter gene assay
Outline: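 HEK-Blue reporter cells carry stably expressed secreted alkaline phosphatase under NF-κB promoters, inducible by TLR2 agonists. Cells were seeded at ~10⁵ cells/mL and grown to confluency, then stimulated for 12 h with serially diluted test compound. Supernatant sAP was read spectrophotometrically at 620 nm using an alkaline phosphatase-specific chromogen in the detection medium. Samples were run in quadruplicate, reported as means with standard deviations.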

human blood = details: ex vivo human blood models; cited from earlier work
rabbit = rabbit models; cited from earlier work
[1] = test system: murine models of immunization; details: cited from earlier work
Water solubility = type: physicochemical

Sequence of human TLR2 (O60603 21-784): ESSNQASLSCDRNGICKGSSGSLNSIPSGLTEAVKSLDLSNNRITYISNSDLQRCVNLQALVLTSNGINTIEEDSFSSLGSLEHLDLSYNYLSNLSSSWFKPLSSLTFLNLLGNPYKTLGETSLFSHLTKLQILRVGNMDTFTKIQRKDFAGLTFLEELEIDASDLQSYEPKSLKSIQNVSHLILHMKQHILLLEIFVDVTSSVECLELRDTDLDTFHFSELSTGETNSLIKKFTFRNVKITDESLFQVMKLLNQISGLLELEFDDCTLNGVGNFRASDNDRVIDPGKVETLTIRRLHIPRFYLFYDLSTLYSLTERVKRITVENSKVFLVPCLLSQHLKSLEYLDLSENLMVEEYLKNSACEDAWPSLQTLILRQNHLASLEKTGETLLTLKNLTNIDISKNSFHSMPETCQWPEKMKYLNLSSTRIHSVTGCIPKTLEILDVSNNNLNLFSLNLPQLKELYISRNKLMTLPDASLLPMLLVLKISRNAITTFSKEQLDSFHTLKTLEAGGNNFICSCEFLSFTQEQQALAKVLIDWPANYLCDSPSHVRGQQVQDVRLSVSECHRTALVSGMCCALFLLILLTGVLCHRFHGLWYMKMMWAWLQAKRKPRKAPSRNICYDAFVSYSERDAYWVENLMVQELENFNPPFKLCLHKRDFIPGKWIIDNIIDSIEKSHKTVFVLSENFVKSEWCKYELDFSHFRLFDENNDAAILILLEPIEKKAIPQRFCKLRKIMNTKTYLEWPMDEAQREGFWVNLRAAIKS
Sequence of human TLR2 (Q9Y2C9 32-796 partner): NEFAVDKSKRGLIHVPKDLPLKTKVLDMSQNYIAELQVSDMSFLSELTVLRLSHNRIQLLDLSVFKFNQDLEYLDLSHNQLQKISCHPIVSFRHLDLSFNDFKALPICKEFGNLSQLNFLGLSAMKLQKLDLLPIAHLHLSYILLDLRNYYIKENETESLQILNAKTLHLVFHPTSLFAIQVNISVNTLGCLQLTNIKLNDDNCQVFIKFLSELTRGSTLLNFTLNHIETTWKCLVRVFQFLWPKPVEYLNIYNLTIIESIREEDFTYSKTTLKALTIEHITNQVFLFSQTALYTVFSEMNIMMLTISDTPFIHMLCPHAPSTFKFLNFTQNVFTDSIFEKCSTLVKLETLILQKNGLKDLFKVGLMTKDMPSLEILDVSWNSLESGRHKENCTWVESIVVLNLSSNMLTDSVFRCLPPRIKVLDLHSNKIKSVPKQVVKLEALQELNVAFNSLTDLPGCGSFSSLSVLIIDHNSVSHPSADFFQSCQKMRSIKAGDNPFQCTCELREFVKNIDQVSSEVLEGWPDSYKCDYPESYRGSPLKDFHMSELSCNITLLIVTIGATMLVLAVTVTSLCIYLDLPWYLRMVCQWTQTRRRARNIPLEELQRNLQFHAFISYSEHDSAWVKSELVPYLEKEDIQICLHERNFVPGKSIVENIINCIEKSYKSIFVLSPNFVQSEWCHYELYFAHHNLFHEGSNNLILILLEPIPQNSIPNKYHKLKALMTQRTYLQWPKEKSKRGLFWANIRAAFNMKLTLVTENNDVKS

SMILES: CCCCCCCCCCCC(=O)OC[C@H](CSC[C@H](N)C(=O)N[C@@H](CO)C(=O)O)OC(=O)CCCCCCCCCCC [Compound 17]
TLR2-agonistic activity (in words) (human TLR2): lower in activity than the parent PAM2CS compound

SMILES: CCCCCCCCCCCCCCCCOC(=O)CCSC[C@H](N)C(=O)N[C@@H](CO)C(=O)OC [Compound 53, (S)-methyl 2-((R)-2-amino-3-((3-(hexadecyloxy)-3-oxopropyl)thio)propanamido)-3-hydroxypropanoate, trifluoroacetate]
TLR2-agonistic activity (in words) (human TLR2): virtually bereft of activity

SMILES: CCCCCCCCCCCCCC(=O)OC[C@H](CSC[C@H](N)C(=O)N[C@@H](CO)C(=O)O)OC(=O)CCCCCCCCCCCCC [Compound 18]
TLR2-agonistic activity (in words) (human TLR2): lower in activity than the parent PAM2CS compound

SMILES: CCCCCCCCCCCCCCCC(=O)OCC(CSC[C@H](N)C(=O)N[C@@H](CO)C(=O)O)OC(=O)CCCCCCCCCCCCCCC (stereo partly drawn) [PAM2CS, S-[2,3-bis(palmitoyloxy)-(2RS)-propyl]-R-cysteinyl-S-serine]
Pro-inflammatory activity (human blood): devoid of any detectable pro-inflammatory activity | Local reactogenicity and pyrogenicity (rabbit): devoid | Adjuvanticity [1]: potently adjuvantic

SMILES: CCCCCCCCCCCCCCCCOC(=O)CSC[C@H](N)C(=O)N[C@@H](CO)C(=O)OC [Compound 50, (S)-methyl 2-((R)-2-amino-3-((2-(hexadecyloxy)-2-oxoethyl)thio)propanamido)-3-hydroxypropanoate, trifluoroacetate]
TLR2-agonistic activity (in words) (human TLR2): virtually bereft of activity

SMILES: CCCCCCCCCCCCCCCC(=O)OCCSC[C@H](N)C(=O)N[C@@H](CO)C(=O)OC [Compound 44, 2-(((R)-2-amino-3-(((S)-3-hydroxy-1-methoxy-1-oxopropan-2-yl)amino)-3-oxopropyl)thio)ethyl palmitate, trifluoroacetate]
pEC50 (human TLR2): 8.26 | TLR2-agonistic activity (in words) (human TLR2): quite active | Water solubility (Water solubility): water-soluble

SMILES: CCCCCCCCCCCCCCCCCC(=O)OC[C@H](CSC[C@H](N)C(=O)N[C@@H](CO)C(=O)O)OC(=O)CCCCCCCCCCCCCCCCC [Compound 19]
TLR2-agonistic activity (in words) (human TLR2): lower in activity than the parent PAM2CS compound

SMILES: CCCCCCCCCCCCCCCC(=O)OC[C@H](CSC[C@H](NC(=O)CC[C@H](N)C(=O)O)C(=O)NCC(=O)OC(C)C)OC(=O)CCCCCCCCCCCCCCC [Compound 11]
TLR2-agonistic activity (in words) (human TLR2): virtually inactive

SMILES: CC/C=C\C/C=C\C/C=C\CCCCCCCC(=O)OC[C@H](CSC[C@H](N)C(=O)NCC(=O)OC(C)C)OC(=O)CCCCCCC/C=C\C/C=C\C/C=C\CC [Compound 9]
TLR2-agonistic activity (in words) (human TLR2): highly active | Water solubility (Water solubility): not water-soluble

SMILES: CCCCCCCCCCCCCCCC(=O)OC[C@H](CSC[C@H](N)C(=O)NCC(=O)OC(C)C)OC(=O)CCCCCCCCCCCCCCC [Compound 7]
TLR2-agonistic activity (in words) (human TLR2): highly active | Water solubility (Water solubility): not water-soluble

Further lines, results first:

TLR2-agonistic activity (in words) (human TLR2): inactive
SMILES: CCCCCCCCCCCCCCCC(=O)OC[C@H](CSC(C)(C)[C@H](N)C(=O)N[C@@H](CO)C(=O)O)OC(=O)CCCCCCCCCCCCCCC [Compound 64]

TLR2-agonistic activity (in words) (human TLR2): highly active | Water solubility (Water solubility): not water-soluble
SMILES: CCCCC/C=C\C/C=C\CCCCCCCC(=O)OC[C@H](CSC[C@H](N)C(=O)NCC(=O)OC(C)C)OC(=O)CCCCCCC/C=C\C/C=C\CCCCC [Compound 8]

TLR2-agonistic activity (in words) (human TLR2): completely inactive
SMILES: CCCCCCCCCCCCCCCC(=O)OCCCSC[C@H](N)C(=O)N[C@@H](CO)C(=O)OC [Compound 47, 3-(((R)-2-amino-3-(((S)-3-hydroxy-1-methoxy-1-oxopropan-2-yl)amino)-3-oxopropyl)thio)propyl palmitate, trifluoroacetate]

TLR2-agonistic activity (in words) (human TLR2): unexpectedly active
SMILES: CCCCCCCCCCCCCCCC(=O)OC[C@@H](O)CSC[C@H](N)C(=O)N[C@@H](CO)C(=O)O [Compound 35]

TLR2-agonistic activity (in words) (human TLR2): unexpectedly active
SMILES: CCCCCCCCCCCCCCCC(=O)O[C@H](CO)CSC[C@H](N)C(=O)N[C@@H](CO)C(=O)O [Compound 38]

TLR2-agonistic activity (in words) (human TLR2): inactive
SMILES: CCOCCOCCOCCCNCC(=O)OC[C@H](CSC[C@H](N)C(=O)N[C@@H](CO)C(=O)O)OC(=O)CNCCCOCCOCCOCC [Compound 24]

TLR2-agonistic activity (in words) (human TLR2): inactive
SMILES: CCCCCCCCCCCCCCCC(=O)OC[C@H](CSC(C)(C)[C@@H](N)C(=O)N[C@@H](CO)C(=O)OC)OC(=O)CCCCCCCCCCCCCCC [Compound 59]

TLR2-agonistic activity (in words) (human TLR2): inactive
SMILES: CCCCCCCCCCCCCCCC(=O)OC[C@H](CSCC[C@H](N)C(=O)N[C@@H](CO)C(=O)O)OC(=O)CCCCCCCCCCCCCCC [Compound 69]

TLR2-agonistic activity (in words) (human TLR2): inactive
SMILES: CCCCCCCCCCCCCCCC(=O)OC[C@H](CSCCC(=O)N[C@@H](CO)C(=O)OC)OC(=O)CCCCCCCCCCCCCCC [Compound 74]
